Source: ChEMBL document CHEMBL1938329, “The discovery of potent, selective, and orally active pyrazoloquinolines as PDE10A inhibitors for the treatment of Schizophrenia” (Bioorg Med Chem Lett, 2012)
One block for each compound: values may come before it. The source made the active and inactive calls. No cut-off for these calls is given here.

Legend:
Homo sapiens [1] = organism: Homo sapiens; test: Selectivity ratio of Ki for recombinant human PDE3 to Ki for recombinant human PDE10A
Procedure, shortened: (§1)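 Recombinant human PDE enzymes (PDE1–11) were tested in a scintillation proximity assay with [³H]cAMP as substrate, measuring hydrolysis of cAMP to AMP. Ki values are means of at least two experiments. The ratio is the Ki for each off-target PDE divided by the PDE10A Ki.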

Homo sapiens [2] = organism: Homo sapiens; test: Selectivity ratio of Ki for recombinant human PDE5A to Ki for recombinant human PDE10A; procedure, shortened: as §1
Homo sapiens [3] = organism: Homo sapiens; test: Selectivity ratio of Ki for recombinant human PDE2 to Ki for recombinant human PDE10A; procedure, shortened: as §1
Homo sapiens [4] = organism: Homo sapiens; test: Selectivity ratio of Ki for recombinant human PDE8 to Ki for recombinant human PDE10A; procedure, shortened: as §1
Homo sapiens [5] = organism: Homo sapiens; test: Selectivity ratio of Ki for recombinant human PDE4 to Ki for recombinant human PDE10A; procedure, shortened: as §1
Homo sapiens [6] = organism: Homo sapiens; test: Selectivity ratio of Ki for recombinant human PDE6 to Ki for recombinant human PDE10A; procedure, shortened: as §1
Homo sapiens [7] = organism: Homo sapiens; test: Selectivity ratio of Ki for recombinant human PDE9 to Ki for recombinant human PDE10A; procedure, shortened: as §1
Homo sapiens [8] = organism: Homo sapiens; test: Selectivity ratio of Ki for recombinant human PDE11 to Ki for recombinant human PDE10A; procedure, shortened: as §1
Homo sapiens [9] = organism: Homo sapiens; test: Selectivity ratio of Ki for recombinant human PDE1 to Ki for recombinant human PDE10A; procedure, shortened: as §1
Rattus norvegicus [10] = test: Antipsychotic activity in CD rat assessed as inhibition of MK-801-induced hyperactivity at 30 mg/kg, po relative to control; assay type: functional, organism-based; parameters: dose 30 mg/kg
Procedure, shortened: (§2)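 Male CD rats habituated to locomotor activity chambers 24 h before testing. On test day, MK-801 (0.3 mg/kg, sc) co-administered with PDE10 inhibitor (po), then rats placed in apparatus. Inhibition expressed as percent of activity in inhibitor + MK-801 group relative to vehicle + MK-801 group.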

Homo sapiens [11] = organism: Homo sapiens; test: Selectivity ratio of Ki for recombinant human PDE7 to Ki for recombinant human PDE10A; procedure, shortened: as §1
[12] = Ratio of drug level in brain to plasma in rat at 10 mg/kg, po at 6 hrs; assay type: ADME, organism-based; parameters: dose 10 mg/kg, route oral; conditions: read-out: BPR
Procedure, shortened: (§3)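 Rat cassette-accelerated rapid screen, 10 mg/kg oral. Plasma exposure measured over 0–6 h. Brain drug concentration taken at 6 h. Brain/plasma ratio is brain over plasma drug concentration at 6 h.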

[13] = molecular target: cAMP and cAMP-inhibited cGMP 3',5'-cyclic phosphodiesterase 10A (Homo sapiens, UniProt Q9Y233); test: Inhibition of recombinant human PDE10A using [3H]cAMP as substrate by scintillation proximity assay
Procedure, shortened: (§4)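 Scintillation proximity assay with [³H]cAMP as substrate, measuring hydrolysis of cAMP to AMP by recombinant human PDEs 1–11. Ki values are means of at least two experiments.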

[14] = AUC (0 to 6 hrs) in rat at 10 mg/kg, po; assay type: ADME, organism-based; parameters: time < 6 hr, dose 10 mg/kg, route oral; conditions: plasma; procedure, shortened: as §3
Phosphodiesterase 6 = test: Inhibition of recombinant human PDE6 using [3H]cAMP as substrate by scintillation proximity assay; assay type: protein assay; procedure, shortened: as §4
[15] = Drug uptake in rat brain at 10 mg/kg, po after 6 hrs; assay type: ADME, organism-based; parameters: dose 10 mg/kg, route oral; conditions: read-out: Drug uptake; procedure, shortened: as §3
[16] = AUC in dog at 2 mg/kg, po; assay type: ADME, organism-based, Canis lupus familiaris; parameters: dose 2 mg/kg, route oral; conditions: plasma
Phosphodiesterase 3 = Phosphodiesterase 3 (Homo sapiens, UniProt Q14432+Q13370); test: Inhibition of recombinant human PDE3 using [3H]cAMP as substrate by scintillation proximity assay; assay type: protein assay; procedure, shortened: as §4
Rattus norvegicus [17] = organism: Rattus norvegicus; test: Sedative activity in rat assessed as hypolocomotion by spontaneous locomotor activity test; assay type: organism-based; conditions: in vivo
Procedure, shortened: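 Hypolocomotion assessed in rats by spontaneous locomotor activity test, run to distinguish reversal of MK-801-induced behaviour from compound-induced hypolocomotion; ED₅₀ derived.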

[18] = Clearance in rat hepatocytes assessed per million of cells; assay type: ADME, cell-based, Hepatocyte; conditions: read-out: CLH
Rattus norvegicus [19] = test: Antipsychotic activity in po dosed CD rat assessed as inhibition of MK-801 induced hyperactivity relative to control; assay type: functional; procedure, shortened: as §2
[20] = Clearance in human hepatocytes assessed per million of cells; assay type: ADME, cell-based, Hepatocyte; conditions: read-out: CLH
[21] = Efflux ratio of permeability in human Caco2 cells; assay type: ADME, cell-based; conditions: Caco-2
Phosphodiesterase 4 = Phosphodiesterase 4 (Homo sapiens, UniProt P27815+Q08499+Q07343+Q08493); test: Inhibition of recombinant human PDE4 using [3H]cAMP as substrate by scintillation proximity assay; assay type: protein assay; procedure, shortened: as §4
[22] = Plasma protein binding in rat; assay type: ADME, cell-free; conditions: read-out: PPB (converted)
[23] = molecular target: Dual 3',5'-cyclic-AMP and -GMP phosphodiesterase 11A (Homo sapiens, UniProt Q9HCR9); test: Inhibition of recombinant human PDE11 using [3H]cAMP as substrate by scintillation proximity assay; procedure, shortened: as §4
[24] = molecular target: High affinity cGMP-specific 3',5'-cyclic phosphodiesterase 9A (Homo sapiens, UniProt O76083); test: Inhibition of recombinant human PDE9 using [3H]cAMP as substrate by scintillation proximity assay; procedure, shortened: as §4
Phosphodiesterase 8 = Phosphodiesterase 8 (Homo sapiens, UniProt O95263+O60658); test: Inhibition of recombinant human PDE8 using [3H]cAMP as substrate by scintillation proximity assay; assay type: protein assay; procedure, shortened: as §4
[25] = Clearance in dog hepatocytes assessed per million of cells; assay type: ADME, cell-based, Canis lupus familiaris, Hepatocyte; conditions: read-out: CLH
Phosphodiesterase 7 = Phosphodiesterase 7 (Homo sapiens, UniProt Q13946+Q9NP56); test: Inhibition of recombinant human PDE7 using [3H]cAMP as substrate by scintillation proximity assay; assay type: protein assay; procedure, shortened: as §4
[26] = molecular target: cGMP-dependent 3',5'-cyclic phosphodiesterase (Homo sapiens, UniProt O00408); test: Inhibition of recombinant human PDE2 using [3H]cAMP as substrate by scintillation proximity assay; procedure, shortened: as §4
Phosphodiesterase 1 = Phosphodiesterase 1 (Homo sapiens, UniProt P54750+Q01064+Q14123); test: Inhibition of recombinant human PDE1 using [3H]cAMP as substrate by scintillation proximity assay; assay type: protein assay; procedure, shortened: as §4
[27] = molecular target: cGMP-specific 3',5'-cyclic phosphodiesterase (Homo sapiens, UniProt O76074); test: Inhibition of recombinant human PDE5A using [3H]cAMP as substrate by scintillation proximity assay; procedure, shortened: as §4
[28] = Clearance in cebus monkey hepatocytes assessed per million of cells; assay type: ADME, cell-based, Hepatocyte; conditions: cebus capucinus, read-out: CLH

Sequence of cAMP and cAMP-inhibited cGMP 3',5'-cyclic phosphodiesterase 10A (Q9Y233 whole entry): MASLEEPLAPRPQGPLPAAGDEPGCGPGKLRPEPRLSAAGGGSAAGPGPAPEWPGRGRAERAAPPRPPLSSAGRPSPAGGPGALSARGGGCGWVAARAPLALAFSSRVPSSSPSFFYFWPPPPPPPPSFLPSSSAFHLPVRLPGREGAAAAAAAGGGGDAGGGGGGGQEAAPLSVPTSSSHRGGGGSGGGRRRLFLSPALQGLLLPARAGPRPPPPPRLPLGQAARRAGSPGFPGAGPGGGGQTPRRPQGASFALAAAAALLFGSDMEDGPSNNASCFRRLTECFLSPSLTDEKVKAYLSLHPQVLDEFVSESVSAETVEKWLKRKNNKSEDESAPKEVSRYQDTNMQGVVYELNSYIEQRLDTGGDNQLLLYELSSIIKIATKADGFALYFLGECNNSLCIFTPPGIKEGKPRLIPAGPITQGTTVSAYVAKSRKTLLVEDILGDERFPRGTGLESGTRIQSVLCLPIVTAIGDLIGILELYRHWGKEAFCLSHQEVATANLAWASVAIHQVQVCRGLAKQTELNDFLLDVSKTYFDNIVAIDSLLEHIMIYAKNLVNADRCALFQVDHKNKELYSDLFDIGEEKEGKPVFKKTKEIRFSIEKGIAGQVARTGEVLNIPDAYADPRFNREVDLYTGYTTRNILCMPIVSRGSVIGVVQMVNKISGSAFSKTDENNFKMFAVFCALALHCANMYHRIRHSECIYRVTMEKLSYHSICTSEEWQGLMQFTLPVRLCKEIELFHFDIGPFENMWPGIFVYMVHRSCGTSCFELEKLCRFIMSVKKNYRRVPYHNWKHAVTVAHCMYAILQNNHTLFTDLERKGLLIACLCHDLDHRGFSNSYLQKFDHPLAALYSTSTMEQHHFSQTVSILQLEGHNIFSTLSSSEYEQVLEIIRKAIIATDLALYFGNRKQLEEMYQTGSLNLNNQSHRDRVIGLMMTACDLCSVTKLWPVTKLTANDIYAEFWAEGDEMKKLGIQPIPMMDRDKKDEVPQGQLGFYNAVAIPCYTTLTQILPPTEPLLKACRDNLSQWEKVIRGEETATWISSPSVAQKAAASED
Sequence of cGMP-dependent 3',5'-cyclic phosphodiesterase (O00408 whole entry): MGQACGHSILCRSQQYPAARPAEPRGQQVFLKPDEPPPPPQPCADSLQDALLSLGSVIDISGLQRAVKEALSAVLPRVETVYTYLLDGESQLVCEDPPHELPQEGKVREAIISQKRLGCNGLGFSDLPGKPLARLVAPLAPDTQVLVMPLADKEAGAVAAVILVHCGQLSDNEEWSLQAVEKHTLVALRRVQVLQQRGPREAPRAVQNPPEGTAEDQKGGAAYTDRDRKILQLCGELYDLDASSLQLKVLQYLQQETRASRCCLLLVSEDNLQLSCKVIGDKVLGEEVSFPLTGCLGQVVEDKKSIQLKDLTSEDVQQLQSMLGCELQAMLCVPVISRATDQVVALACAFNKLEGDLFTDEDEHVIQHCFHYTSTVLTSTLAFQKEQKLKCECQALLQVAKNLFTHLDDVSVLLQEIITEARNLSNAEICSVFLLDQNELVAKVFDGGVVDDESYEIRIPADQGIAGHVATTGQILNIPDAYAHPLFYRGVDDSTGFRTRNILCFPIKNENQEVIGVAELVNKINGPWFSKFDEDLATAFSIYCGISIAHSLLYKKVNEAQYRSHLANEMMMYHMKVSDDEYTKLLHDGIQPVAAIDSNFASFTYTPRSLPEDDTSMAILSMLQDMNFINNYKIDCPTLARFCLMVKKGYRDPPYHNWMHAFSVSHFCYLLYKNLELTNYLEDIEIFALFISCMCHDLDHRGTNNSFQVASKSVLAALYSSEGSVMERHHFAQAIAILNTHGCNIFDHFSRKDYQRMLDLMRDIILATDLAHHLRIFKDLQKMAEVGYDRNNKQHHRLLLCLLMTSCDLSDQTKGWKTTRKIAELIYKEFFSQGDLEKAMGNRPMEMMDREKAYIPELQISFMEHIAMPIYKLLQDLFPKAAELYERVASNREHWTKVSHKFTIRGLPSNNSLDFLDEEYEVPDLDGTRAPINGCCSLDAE
Sequence of Dual 3',5'-cyclic-AMP and -GMP phosphodiesterase 11A (Q9HCR9 whole entry): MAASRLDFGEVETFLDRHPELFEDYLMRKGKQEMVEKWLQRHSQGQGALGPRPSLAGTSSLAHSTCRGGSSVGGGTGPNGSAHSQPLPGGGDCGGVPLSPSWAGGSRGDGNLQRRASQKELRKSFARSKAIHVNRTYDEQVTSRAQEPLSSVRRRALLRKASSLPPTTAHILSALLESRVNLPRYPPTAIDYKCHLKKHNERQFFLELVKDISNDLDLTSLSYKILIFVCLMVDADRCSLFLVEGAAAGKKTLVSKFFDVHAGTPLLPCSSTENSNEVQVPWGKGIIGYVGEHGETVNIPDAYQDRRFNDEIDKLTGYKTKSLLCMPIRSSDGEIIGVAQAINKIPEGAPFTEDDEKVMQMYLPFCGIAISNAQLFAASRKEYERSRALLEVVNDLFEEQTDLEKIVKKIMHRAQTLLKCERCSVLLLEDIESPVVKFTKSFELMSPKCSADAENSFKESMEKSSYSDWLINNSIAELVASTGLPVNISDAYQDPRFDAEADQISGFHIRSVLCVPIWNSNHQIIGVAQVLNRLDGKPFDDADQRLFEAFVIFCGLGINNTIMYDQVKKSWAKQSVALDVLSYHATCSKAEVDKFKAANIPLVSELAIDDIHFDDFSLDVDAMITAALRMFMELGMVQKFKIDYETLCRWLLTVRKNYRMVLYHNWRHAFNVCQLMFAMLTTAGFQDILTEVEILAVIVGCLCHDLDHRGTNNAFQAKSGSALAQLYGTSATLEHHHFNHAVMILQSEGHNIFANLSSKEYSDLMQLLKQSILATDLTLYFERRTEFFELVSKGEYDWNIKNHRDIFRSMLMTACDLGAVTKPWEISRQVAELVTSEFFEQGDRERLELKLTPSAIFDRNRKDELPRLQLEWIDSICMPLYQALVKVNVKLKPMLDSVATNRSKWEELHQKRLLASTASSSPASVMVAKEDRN
Sequence of High affinity cGMP-specific 3',5'-cyclic phosphodiesterase 9A (O76083 whole entry): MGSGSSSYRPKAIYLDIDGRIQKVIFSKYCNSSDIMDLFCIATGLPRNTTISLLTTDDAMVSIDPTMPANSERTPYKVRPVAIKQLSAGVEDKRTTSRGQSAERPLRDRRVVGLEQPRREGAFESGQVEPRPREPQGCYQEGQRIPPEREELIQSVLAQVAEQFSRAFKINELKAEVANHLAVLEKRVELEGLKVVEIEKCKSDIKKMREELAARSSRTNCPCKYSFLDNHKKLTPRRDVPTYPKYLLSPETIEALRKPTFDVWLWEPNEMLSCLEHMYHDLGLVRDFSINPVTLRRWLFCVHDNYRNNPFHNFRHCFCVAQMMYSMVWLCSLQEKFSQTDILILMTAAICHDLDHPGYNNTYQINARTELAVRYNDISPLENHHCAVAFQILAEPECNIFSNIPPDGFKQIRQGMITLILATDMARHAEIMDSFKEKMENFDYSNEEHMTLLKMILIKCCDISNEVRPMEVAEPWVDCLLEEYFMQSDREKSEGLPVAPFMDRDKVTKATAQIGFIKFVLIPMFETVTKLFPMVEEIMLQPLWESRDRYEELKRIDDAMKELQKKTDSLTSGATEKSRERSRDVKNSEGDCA

SMILES: COc1cc(C)c2nc3[nH]nc(C)c3c(NCC3CCCCO3)c2c1 (stereo unspecified)
- Ki (Phosphodiesterase 6): 843 nM
- Ki [13]: 130 nM

SMILES: COc1cc(C)c2nc3[nH]nc(C)c3c(NCCC3CCOCC3)c2c1
- Ki [13]: 409 nM

SMILES: COc1cc(C)c2nc3[nH]nc(C)c3c(N(C)C3CCOCC3)c2c1
- Ki (Phosphodiesterase 6): 7383 nM
- Ki [13]: 41 nM

SMILES: COc1cc(C)c2nc3[nH]nc(C)c3c(NCC3CN(C)CCO3)c2c1 (stereo unspecified)
- Ki [13]: 280 nM

SMILES: COc1cc(C)c2nc3[nH]nc(C)c3c(NCC3CCOCC3)c2c1
- Ki (Phosphodiesterase 6): 697 nM
- Ki [13]: 52 nM

SMILES: COc1cc(C)c2nc3[nH]nc(C)c3c(NCC3CCNCC3)c2c1
- Ki (Phosphodiesterase 6): 14782 nM
- Ki [13]: 15 nM

SMILES: COc1cc(C)c2nc3[nH]nc(C)c3c(NC3CCOCC3)c2c1
- Ki (Phosphodiesterase 6): 278 nM
- AUC [16]: 12.5 µM·h
- Ki (Phosphodiesterase 3): >= 4793 nM
- ED50 (Rattus norvegicus [17]): 23 mg/kg
- hepatocyte CLint [18]: 2.9 µL/min/1e6 cells
- ED50 (Rattus norvegicus [19]): 4 mg/kg
- hepatocyte CLint [20]: 1.7 µL/min/1e6 cells
- efflux ratio [21]: 0.7
- Ki (Phosphodiesterase 4): >= 4793 nM
- fraction unbound [22]: 0.07
- Ki [23]: ≥ 4790 nM
- Ki [24]: ≥ 4790 nM
- concentration at 6 h [15]: 1100 ng/g
- Ki (Phosphodiesterase 8): >= 4793 nM
- hepatocyte CLint [25]: 0.8 µL/min/1e6 cells
- Ki (Phosphodiesterase 7): >= 4793 nM
- Ki [26]: ≥ 4790 nM
- Ki (Phosphodiesterase 1): >= 4793 nM
- Ki [27]: 17300 nM
- hepatocyte CLint [28]: 54 µL/min/1e6 cells
- Kp at 6 h [12]: 0.7
- Ki [13]: 12 nM
- AUC(0-t) at 6 h [14]: 11.8 µM·h

Continued, in another order:

- Ratio Ki (Homo sapiens [1]): > 1450
- Ratio Ki (Homo sapiens [2]): > 1450
- Ratio Ki (Homo sapiens [3]): > 1450
- Ratio Ki (Homo sapiens [4]): > 1450
- Ratio Ki (Homo sapiens [5]): > 1450
- Ratio Ki (Homo sapiens [6]): > 1450
- Ratio Ki (Homo sapiens [7]): > 1450
- Ratio Ki (Homo sapiens [8]): > 1450
- Ratio Ki (Homo sapiens [9]): > 1450
- Ratio Ki (Homo sapiens [11]): > 1450
- Kp at 6 h [12]: 0.3
- Ki [13]: 3.6 nM
- AUC(0-t) at 6 h [14]: 11 µM·h
SMILES: COc1cc(C)c2nc3[nH]nc(C)c3c(N3CCCOCC3)c2c1
- inhibition (Rattus norvegicus [10]): Active

- concentration at 6 h [15]: < 10 ng/g
- Ki [13]: 1 nM
SMILES: COc1cc(C)c2nc3[nH]nc(C)c3c(N3CCC(N)CC3)c2c1

- Ki [13]: 196 nM
SMILES: COc1cc(C)c2nc3[nH]nc(C)c3c(N3CCSCC3)c2c1

- concentration at 6 h [15]: < 10 ng/g
- Ki [13]: 3 nM
SMILES: COc1cc(C)c2nc3[nH]nc(C)c3c(N3CCC(C(N)=O)CC3)c2c1

- concentration at 6 h [15]: < 10 ng/g
- Ki [13]: 9.6 nM
SMILES: COc1cc(C)c2nc3[nH]nc(C)c3c(N3CCOC(CO)C3)c2c1 (racemic)

- Ki [13]: 585 nM
SMILES: COc1ccc2nc3[nH]nc(C)c3c(N3CCNCC3)c2c1

- concentration at 6 h [15]: < 10 ng/g
- Ki [13]: 29 nM
SMILES: COc1cc(C)c2nc3[nH]nc(C)c3c(N3CCCC(CO)C3)c2c1 (racemic)

- Ki [13]: 35 nM
- AUC(0-t) at 6 h [14]: 0.14 µM·h
SMILES: Cc1cc(Cl)cc2c(N3CCNCC3)c3c(C)n[nH]c3nc12

- concentration at 6 h [15]: < 10 ng/g
- Ki [13]: 14 nM
SMILES: COc1cc(C)c2nc3[nH]nc(C)c3c(N3CCC(O)CC3)c2c1
